Assays:
[1] = Michaelis constant against leucine aminopeptidase-C
[2] = Michaelis constant against Leucine aminopeptidase-M
[3] = tested on: NCC(=O)NC(Cc1ccccc1)C(=O)Nc1ccc([N+](=O)[O-])cc1; assay: Michaelis constant against Dipeptidyl aminopeptidase 1
In short: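 Cathepsin C diluted 1:200 daily in ice-cold 50 mM citrate pH 5 with 10 mM cysteamine. Gly-Phe p-nitroanilide hydrolysis at 37 °C read at 405 nm (Δε 9900 M⁻¹ cm⁻¹), started by adding substrate to prewarmed enzyme/inhibitor. Irreversible inhibition: enzyme preincubated with varied inhibitor levels, aliquots diluted into substrate over time. k_app from ln(% activity) vs time; Ki and k2 from 1/k_app vs 1/[I].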

| Km [1] [µM] | Km [2] [µM] | Compound | Km [3] [µM] |
| --- | --- | --- | --- |
| 2100 | 600 | CC(C)C[C@H](N)C(=O)Nc1ccc([N+](=O)[O-])cc1 |  |
|  |  | Dipeptidyl peptidase 1 (Homo sapiens), P53634 | 3100 |
